Bioassay records: PubChem BioAssay, several laboratories
In the library only some 2.8% were active in any assay of this set; here they are far more common.
NPY-Y1 PAM-ag: potentiators or agonists of human neuropeptide Y receptor Y1. NPY-Y1 expressing cells, potentiator/agonist activation. activation, % at 3.6 µM. 220,000 tested, 0.37% active. AID 1304; in the data active means activation above about 33%, passing the limit was not always enough;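 further: cells stimulated with NPY at EC10 then isoproterenol at EC100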
NPY-Y1 antag: NPY-Y1 (human) receptor antagonism. P25929. HEK293-CNG Y1 cells, membrane potential fluorescence; NPY at EC95, then isoproterenol. inhibition, % at 3.6 µM. 200,000 tested, 1% active. AID 1040;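 active means inhibition above the campaign mean inhibition of all tested compounds plus 3 SD, cut at about 20% in these data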
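Material: HEK293 Y1/CNG channel cell line | Also added: NPY (25 nM), isoproterenol (1 µM), Ro 20-1724 (25 µM) | Compound: One concentration, 3.6 µM, in 0.4% DMSO | Schedule: 3 h dye uptake, 1 h room-temperature compound, 45 min post-isoproterenol | Signal: Membrane-potential fluorescent dye readout | Read-out: % inhibition of NPY effect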
NPY-Y2 PAM-ag: human NPY-Y2 potentiation or agonism, primary screen. P49146. activation, % at 3.6 µM. cells expressing NPY-Y2, potentiator/agonist read-out. AID 1359. 220,000 tested, 0.45% active; in the data active means activation above about 27%;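 further: cells stimulated with NPY near EC25 plus isoproterenol at EC100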
Measles CPE: protection of cells from measles virus | AID 841 | Measles virus-infected cells, CPE protection, absorbance | protection (pct of control), % at 4 µM | 140,000 tested, 1.5% active; in the data active means protection mostly above about 24%, no sharp cut-off; inactive means mostly below about 26%
Mdm2 ligase inh: Mdm2 E3 ligase (human) inhibition; Q00987; cell-based MDM2 ubiquitination luciferase reporter, 2 h; 0 = plate control, 100 = twice control, blank-subtracted; signal enhancement, % at 5 µM; 210,000 tested, 0.11% active;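 active means signal enhancement of 30% or more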;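 further: luminescence tracks abundance of the self-degrading MDM2-luciferase fusion protein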
Target sequence (Q00987 whole entry, looked up, the tested form may be a part): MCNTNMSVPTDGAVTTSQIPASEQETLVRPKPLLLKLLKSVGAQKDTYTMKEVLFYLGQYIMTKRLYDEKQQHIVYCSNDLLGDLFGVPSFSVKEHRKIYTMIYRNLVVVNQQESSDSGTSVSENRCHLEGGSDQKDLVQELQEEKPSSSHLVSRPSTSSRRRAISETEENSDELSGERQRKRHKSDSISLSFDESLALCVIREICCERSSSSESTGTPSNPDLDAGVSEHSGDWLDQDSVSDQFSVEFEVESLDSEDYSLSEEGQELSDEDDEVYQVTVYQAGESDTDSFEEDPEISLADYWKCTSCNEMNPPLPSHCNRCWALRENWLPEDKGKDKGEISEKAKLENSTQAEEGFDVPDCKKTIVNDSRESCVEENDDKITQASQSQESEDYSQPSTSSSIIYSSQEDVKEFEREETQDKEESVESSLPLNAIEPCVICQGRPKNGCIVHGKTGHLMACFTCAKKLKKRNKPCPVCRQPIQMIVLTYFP
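Buffer or medium: Cells held in DMEM | Assay system: Stable mammalian line carrying autodegrading MDM2–luciferase fusion reporter | Quantity: 2000 cells/well | Times: 4 h settle plus 2 h compound, 37 °C | Doses: One concentration, 5 µM, with 0.2% DMSO | Technique: Luminescence with SteadyLite reagent, 15 min at room temperature | Benchmarks: Plate controls and plate blanks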
NPY-Y2 antag: blocks the human neuropeptide Y Y2 receptor; P49146; NPY-Y2 expressing cells, antagonist mode; inhibition, % at 2.7 µM; 140,000 tested, 0.99% active; AID 793; in the data active means inhibition above about 17%
NPY-Y1 antag ct: human NPY-Y1 antagonism in NPY-Y2 counter-screen. shares compounds with NPY-Y2 antag. 710 tested, 19% active. cell-based NPY-Y1 antagonism counterscreen. inhibition, % at 3.6 µM;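 further: cells challenged with NPY then isoproterenol with cAMP sensed through a CNG channel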
NPY2 antag conf: human NPY-Y2 antagonism, confirmation. shares compounds with NPY-Y2 antag. HEK293 NPY-Y2 CNG channel, membrane potential fluorescence. inhibition, % at 2.8 µM. 710 tested, 32% active. AID 1257;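 active means mean inhibition of triplicate wells above the hit cutoff set in the primary screen, cut at about 17% in these data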
NPY1 antag conf: human NPY-Y1 antagonism, confirmation; shares compounds with NPY-Y1 antag; HEK293-CNG NPY-Y1, membrane potential fluorescence, cAMP; NPY challenge against isoproterenol-raised cAMP; inhibition, % at 3.6 µM; 1,200 tested, 21% active
NPY2 antag ctr: antagonizes human NPY-Y2, counter-screen to NPY-Y1 antagonists. shares compounds with NPY-Y1 antag. HEK293 NPY-Y2 CNG membrane potential fluorescence, antagonism; cells given NPY, then isoproterenol. inhibition, % at 3.6 µM. 1,200 tested, 28% active. AID 1255; in the data active means inhibition above about 17%
NPY-Y2 pot conf: human NPY-Y2 potentiation or agonism, confirmation; activation, % at 3.6 µM; cell-based NPY-Y2 potentiator/agonist assay; 450 tested, 20% active; shares compounds with NPY-Y2 PAM-ag; AID 1539; in the data active means activation above about 33%
NPY-Y1 potentiator: NPY-Y1 potentiation or agonism as NPY-Y2 counter-screen | 450 tested, 20% active | AID 1651 | Y1 HEK293-CNG cells, membrane potential fluorescence | activation, % at 3.6 µM | shares compounds with NPY-Y2 PAM-ag; in the data active means activation above about 45%;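 further: cells stimulated with submaximal NPY then isoproterenol with phosphodiesterase inhibitor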
NPY-Y1 agonist 2: human NPY-Y1 agonism as NPY-Y2 potentiator counter-screen; activation, % at 3.6 µM; 450 tested, 37% active; shares compounds with NPY-Y2 PAM-ag; AID 1702; HEK293 Y1-CNGC, membrane potential fluorescence;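 active means activation above the mean of DMSO-only control wells plus 3 SD, cut at about 18% in these data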;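 further: cells stimulated with 1 µM isoproterenol plus the PDE inhibitor Ro 20-1724; Y1 agonists lower the membrane potential dye signal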
CNGC inhibitor: cyclic nucleotide gated channel inhibition as counter-screen; HEK293-CNG parental, isoproterenol cAMP, membrane potential fluorescence; inhibition, % at 3.6 µM; shares compounds with NPY-Y2 PAM-ag; 450 tested, 32% active; AID 1703;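 active means inhibition above the control-well mean plus 3 SD of those wells, cut at about 22% in these data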
NPY-Y2 ag 2: counter-screen for NPY-Y2 potentiators: agonists of human NPY-Y2; shares compounds with NPY-Y2 PAM-ag; HEK293 Y2/CNGC cells, membrane potential fluorescence, agonist mode; activation, % at 3.6 µM; 450 tested, 56% active; AID 1710;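 active means activation above the mean of solvent-only control wells plus 3 SD, cut at about 10% in these data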;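 further: cells stimulated by isoproterenol with no NPY added so direct agonism is tested; agonism lowers probe fluorescence through less cAMP and CNG channel opening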
Numbers stand for hits; . = inactive; / = no result given. Unless noted, no stated cut-off is given here; in the data, active means inhibition above about 20%; inactive means the rest.

SMILES	NPY-Y1 PAM-ag	NPY-Y1 antag	NPY-Y2 PAM-ag	Measles CPE	Mdm2 ligase inh	NPY-Y2 antag	NPY1 antag conf	NPY2 antag ctr	others
CCCCn1c(O)c(C(=O)/C=C/c2c[nH]c3ccccc23)c(=O)[nH]c1=O	.	/	.	/	.	/	/	/
CC1=CC(=C2C(=O)NC(=S)NC2=O)C=C(C(F)(F)F)N1CCc1ccccc1	.	.	.	/	.	/	/	/
COc1ccc2ccc(O)c(CN3CC=C(c4ccccc4)CC3)c2c1	.	23.2	.	/	.	/	.	23.8
NCCCCCC(=O)OC1N=C(c2ccccc2Cl)c2cc(Br)ccc2NC1=O (centres undefined)	.	.	.	/	.	/	/	/
CCC1CCCCN1CC(=O)c1ccc(OC(F)F)cc1 (centres undefined)	.	.	.	.	.	.	/	/
Cc1cc(NCCN)nc2ccccc12	.	20.8	.	.	.	.	.	.
CN1CCC(N(C)c2nc(-c3ccc([N+](=O)[O-])cc3)nc3ccccc23)CC1	.	.	.	.	.	.	/	/
CCOc1cccc(C2NCc3ccccc3-n3cccc32)c1O (centres undefined)	.	.	.	/	.	.	/	/
CCOC(=O)C1(CCc2ccccc2)CCN(C2CCSCC2)CC1	.	22.9	.	/	.	/	.	.
CCOP(=O)(OCC)C(NC(C)=O)C(Cl)(Cl)Cl (centres undefined)	.	.	.	.	.	.	/	/
CN(CC1COc2ccccc2O1)c1nc(-c2cccnc2)nc2ccccc12 (centres undefined)	.	21.9	.	.	.	.	.	.
COc1cccc(NP(=O)(Oc2ccccc2)Oc2ccccc2)c1	.	22.1	.	.	.	.	.	.
COc1ccc2c(CN3CC=C(c4ccccc4)CC3)cc(=O)oc2c1	.	.	.	/	.	/	/	/
CCOP(=S)(OCC)c1ccc(N(C)C)cc1	.	.	.	.	.	17.2	/	/	NPY-Y1 antag ct=.;NPY2 antag conf=.
Cc1ccccc1C(O)(Cc1ccccc1)C1CN2CCC1CC2 (centres undefined)	.	20.9	.	.	.	.	.	.
COP(=O)(OC)C(Nc1ccccn1)c1ccccc1 (centres undefined)	.	.	.	.	.	.	/	/
CCc1c(C)nc(N)nc1N1N=C1SC(C(C)=O)C(C)=O	.	.	.	/	.	/	/	/
Cc1ccsc1C(=O)C1CCCN(Cc2ccccc2O)C1 (centres undefined)	.	.	.	/	.	/	/	/
COc1ccc(CC2(CCc3ccncc3)C(=O)NC(=O)NC2=O)c(OC)c1	.	.	.	/	.	/	/	/
CCOc1cc(C2NCc3ccccc3-n3cccc32)ccc1O (centres undefined)	.	22.1	.	.	.	.	.	.
CC1CCN(c2cc(Br)c([N+](=O)[O-])cc2F)CC1	.	/	.	/	/	/	/	/
Fc1ccccc1CNC1CN2CCC1CC2 (centres undefined)	.	.	.	/	.	/	/	/
CN(C)c1ccc(-[n+]2c(-c3ccccc3)cc(-c3ccccc3)cc2-c2ccccc2)cc1	.	50.5	50.7	/	.	/	35.1	17.8	NPY-Y2 pot conf=.;NPY-Y1 potentiator=.;NPY-Y1 agonist 2=.;CNGC inhibitor=.;NPY-Y2 ag 2=11.8
CN(C)C(Cc1ccccc1)C(=O)c1ccc(-c2ccccc2)cc1 (centres undefined)	.	27.1	.	.	.	.	.	.
CCC(=NCCC(c1ccccc1)c1ccccc1)c1c(O)[nH]c(=O)[nH]c1=O	.	.	.	.	.	35.1	/	/	NPY-Y1 antag ct=39.8;NPY2 antag conf=66.8
CN(C)c1ccc(P(=S)(N(C)C)N(C)C)cc1	.	.	.	.	.	.	/	/
COc1cccc(C(=O)C2CCCN(Cc3ccc4nonc4c3)C2)c1 (centres undefined)	.	29.1	.	/	.	/	.	.
O=c1[nH]c(=O)n(-c2cccc3ccccc23)c(O)c1/C=N/N1CCCCC1c1cccnc1 (centres undefined)	.	25.4	.	.	.	.	.	.
Cc1ccsc1C(=O)C1CCCN(Cc2cccn2-c2ccccn2)C1 (centres undefined)	.	28.6	.	/	.	/	20.8	24.5
O=P(Oc1ccccc1)(Oc1ccccc1)C(Nc1ccccc1)c1ccccc1 (centres undefined)	.	.	.	.	.	28.2	/	/	NPY-Y1 antag ct=26.5;NPY2 antag conf=20.0
